{"data": "Measured values collected from several papers", "effect on": "cell growth or viability"}
{"SMILES": "COc1ccc(C=C(C#N)C(=O)c2c[nH]c3ccccc23)cc1OC", "cell line": "MIA PaCa-2", "technique": "MTT", "time": "48 h", "IC50 [µM]": 37}
{"SMILES": "FC(F)(F)c1cc(OCc2cc(-c3ccccn3)no2)c2ccccc2n1", "cell line": "LN-229", "technique": "MTS", "time": "72 h", "IC50 [µM]": "> 100"}
{"SMILES": "CCn1cc(C=C(C#N)C(=O)c2c[nH]c3cc(OC)ccc23)c2ccccc21", "cell line": "MIA PaCa-2", "technique": "MTT", "time": "48 h", "IC50 [µM]": "> 40"}
{"SMILES": "Cc1ncsc1-c1ccc(CNC(=O)[C@@H]2C[C@@H](O)CN2C(=O)[C@@H](NC(=O)C2(F)CC2)C(C)(C)C)c(OCCOc2ccc(CN3CCN(c4cc(-c5ccccc5O)nnc4N)CC3)cc2)c1", "cell line": "LNCaP", "technique": "ATP luminescence", "time": "7 days", "IC50 [µM]": 0.0161}
{"SMILES": "Cc1c(-c2ccc(N3CCc4cccc(C(=O)Nc5nc6ccccc6s5)c4C3)nc2C(=O)O)cnn1CC12CC3CC(C1)CC(C(=O)NCCOCCNc1cccc4c1C(=O)N(C1CCC(=O)NC1=O)C4=O)(C3)C2 (centres unmarked)", "cell line": "MOLT-4", "technique": "MTS", "time": "48 h", "IC50 [µM]": 0.0516}
{"SMILES": "c1ccc(-c2cc(CNc3cccc4cccnc34)on2)cc1", "cell line": "LN-229", "technique": "MTS", "time": "72 h", "IC50 [µM]": 33.7}
{"SMILES": "Cc1ncsc1-c1ccc([C@H](CC(=O)NCCCCCCNC(=O)c2nc(N3CCc4cccc(C(=O)Nc5nc6ccccc6s5)c4C3)ccc2-c2cnn(CC34CC5CC(CC(C5)C3)C4)c2C)NC(=O)[C@@H]2C[C@@H](O)CN2C(=O)[C@@H](NC(=O)C2(C#N)CC2)C(C)(C)C)cc1", "cell line": "MOLT-4", "technique": "MTS", "time": "48 h", "IC50 [µM]": 0.117}
{"SMILES": "CCn1cc(C=C(C#N)C(=O)c2c[nH]c3cc(OC)c(OC)cc23)c2ccccc21", "cell line": "MIA PaCa-2", "technique": "MTT", "time": "48 h", "IC50 [µM]": 13}
{"SMILES": "FC(F)(F)c1ccc(-c2cc(CNc3cccc4cccnc34)on2)cc1", "cell line": "LN-229", "technique": "MTS", "time": "72 h", "IC50 [µM]": 51.8}
{"SMILES": "O=C(NO)c1ccc(Cn2cnc3c(Nc4ccc(F)c(Cl)c4)ncnc32)cc1", "cell line": "Jurkat", "technique": "MTT", "time": "72 h", "IC50 [µM]": 1.2}
{"SMILES": "NS(=O)(=O)c1ccc(-n2nc(C(=O)NN3C(=O)c4ccccc4C3=O)cc2-c2ccccc2)cc1", "cell line": "PaCa-2", "technique": "fluorescence", "time": "48 h", "IC50 [µM]": 35.4}
{"SMILES": "Cc1nc2c(n1CCCN1CCCCC1)C(=O)c1ccccc1C2=O", "cell line": "MIA PaCa-2", "technique": "MTT", "IC50 [µM]": 14.7}
{"SMILES": "c1ccc(-c2cc(CNc3cccc4cccnc34)on2)nc1", "cell line": "LN-229", "technique": "MTS", "time": "72 h", "IC50 [µM]": 22.8}
{"SMILES": "CC(C)C(=O)Nc1ccc([N+](=O)[O-])c(C(F)(F)F)c1", "cell line": "LNCaP", "technique": "MTS", "time": "48 h", "IC50 [µM]": 99.9}
{"SMILES": "NS(=O)(=O)c1ccc(-n2nc(C(=O)NN3C(=O)CCC3=O)cc2-c2ccccc2)cc1", "cell line": "PaCa-2", "technique": "fluorescence", "time": "48 h", "IC50 [µM]": 27.4}
{"SMILES": "COc1cc(C2C3=C(COC3=O)N(CCO)c3cc4c(cc32)CCC4)cc(OC)c1OC (centres unmarked)", "cell line": "BT-549", "technique": "ATP luminescence", "time": "48 h", "IC50 [µM]": 0.037}
{"SMILES": "O=c1cc(OCc2cc(-c3ccc(Cl)cc3Cl)no2)c2ccccc2o1", "cell line": "LN-229", "technique": "MTS", "time": "72 h", "IC50 [µM]": "> 100"}
{"SMILES": "COc1cc2[nH]cc(C(=O)C(C#N)=Cc3cn(Cc4ccc(Cl)cc4)c4ccccc34)c2cc1OC", "cell line": "MIA PaCa-2", "technique": "MTT", "time": "48 h", "IC50 [µM]": "> 40"}
{"SMILES": "COc1cc([C@@H]2c3cc4c(cc3[C@@H](O[C@@H]3O[C@@H]5CO[C@@H](C)O[C@H]5[C@H](O)[C@H]3O)[C@H]3COC(=O)[C@H]23)OCO4)cc(OC)c1O", "cell line": "LN-229", "technique": "MTS", "time": "72 h", "IC50 [µM]": 4.8}
{"SMILES": "Cc1ncsc1-c1ccc([C@H](CC(=O)NCCCCNC(=O)c2nc(N3CCc4cccc(C(=O)Nc5nc6ccccc6s5)c4C3)ccc2-c2cnn(CC34CC5CC(CC(C5)C3)C4)c2C)NC(=O)[C@@H]2C[C@@H](O)CN2C(=O)[C@@H](NC(=O)C2(C#N)CC2)C(C)(C)C)cc1", "cell line": "MOLT-4", "technique": "MTS", "time": "48 h", "IC50 [µM]": 0.0313}
{"SMILES": "O=C(CSc1nc2ccccc2s1)N/N=C/c1ccc(OCC(=O)Nc2ccc(Br)cc2)cc1", "cell line": "LN-229", "technique": "MTS", "time": "72 h", "IC50 [µM]": 27.8}
{"SMILES": "Cc1ncsc1-c1ccc([C@H](CC(=O)NCCCCCCCCNC(=O)c2nc(N3CCc4cccc(C(=O)Nc5nc6ccccc6s5)c4C3)ccc2-c2cnn(CC34CC5CC(CC(C5)C3)C4)c2C)NC(=O)[C@@H]2C[C@@H](O)CN2C(=O)[C@@H](NC(=O)C2(C#N)CC2)C(C)(C)C)cc1", "cell line": "MOLT-4", "technique": "MTS", "time": "48 h", "IC50 [µM]": 0.313}
{"SMILES": "N#CC(=Cc1cn(Cc2ccc(Cl)cc2)c2ccccc12)C(=O)c1c[nH]c2ccccc12", "cell line": "MIA PaCa-2", "technique": "MTT", "time": "48 h", "IC50 [µM]": 4.9}
{"SMILES": "CNc1cccc(Nc2nc(-c3ccncc3)nc3c2CNCC3)c1", "cell line": "DU-145", "technique": "MTT", "IC50 [µM]": 45.2}
{"SMILES": "Nc1ccccc1NC(=O)c1ccc(Cn2cnc3c(Nc4ccc(Cl)cc4)ncnc32)cc1", "cell line": "Jurkat", "technique": "MTT", "time": "72 h", "IC50 [µM]": 13.5}
{"SMILES": "Nc1cccc2c1C(=O)N(C1CCC(=O)NC1=O)C2=O (centres unmarked)", "cell line": "SU-DHL-2", "technique": "CCK-8", "time": "7 days", "IC50 [µM]": 1.5}
{"SMILES": "Cc1c(-c2ccc(N3CCc4cccc(C(=O)Nc5nc6ccccc6s5)c4C3)nc2C(=O)O)cnn1CC12CC3CC(CC(C3)C1)C2", "cell line": "MOLT-4", "technique": "MTS", "time": "48 h", "IC50 [µM]": 0.0021}
{"SMILES": "NS(=O)(=O)c1ccc(-n2nc(-c3nnc(CCl)o3)cc2-c2ccccc2)cc1", "cell line": "PaCa-2", "technique": "fluorescence", "time": "48 h", "IC50 [µM]": 26.3}
{"SMILES": "O=C(CSc1nc2ccccc2s1)N/N=C/c1ccc(OCC(=O)Nc2cccc([N+](=O)[O-])c2)cc1", "cell line": "LN-229", "technique": "MTS", "time": "72 h", "IC50 [µM]": 24.2}
{"SMILES": "N#Cc1ccc(-c2cc(CNc3cccc4cccnc34)on2)cc1", "cell line": "LN-229", "technique": "MTS", "time": "72 h", "IC50 [µM]": 27.2}
{"SMILES": "CCOc1ccc2[nH]cc(C(=O)C(C#N)=Cc3cn(CC)c4ccccc34)c2c1", "cell line": "MIA PaCa-2", "technique": "MTT", "time": "48 h", "IC50 [µM]": 5.8}
{"SMILES": "O=C(NO)c1ccc(Cn2cnc3c(Nc4cccc([N+](=O)[O-])c4)ncnc32)cc1", "cell line": "Jurkat", "technique": "MTT", "time": "72 h", "IC50 [µM]": 0.89}
{"SMILES": "Cc1c(-c2ccc(N3CCc4cccc(C(=O)Nc5nc6ccccc6s5)c4C3)nc2C(=O)O)cnn1CC12CC3CC(C1)CC(C(=O)NCCCCNc1cccc4c1C(=O)N(C1CCC(=O)NC1=O)C4=O)(C3)C2 (centres unmarked)", "cell line": "MOLT-4", "technique": "MTS", "time": "48 h", "IC50 [µM]": 0.0302}
{"SMILES": "CN1C(=O)C(=O)c2cc3c(c4c2c1cc1ccccc14)OCO3", "cell line": "T47D", "technique": "MTT", "time": "75 h", "IC50 [µM]": 61}
{"SMILES": "CC(=NNC(=O)c1cc(-c2ccccc2)n(-c2ccc(S(N)(=O)=O)cc2)n1)c1ccc(Br)cc1", "cell line": "PaCa-2", "technique": "fluorescence", "time": "48 h", "IC50 [µM]": 31.5}
{"SMILES": "Cc1ncsc1-c1ccc([C@H](C)NC(=O)[C@H]2C[C@H](O)CN2C(=O)[C@@H](NC(=O)CCCCCCCS(=O)(=O)NC(=O)c2nc(N3CCc4cccc(C(=O)Nc5nc6ccccc6s5)c4C3)ccc2-c2cnn(CC34CC5CC(CC(C5)C3)C4)c2C)C(C)(C)C)cc1", "cell line": "human Platelet", "technique": "MTS", "time": "48 h", "IC50 [µM]": 0.931}
{"SMILES": "COC[C@H](NC(=O)c1ccn(S(C)(=O)=O)c1)C(=O)Nc1nc(-c2cccc(N3C[C@@H](C)O[C@@H](C)C3)n2)cs1", "cell line": "LNCaP", "technique": "ATP luminescence", "time": "7 days", "IC50 [µM]": 0.008}
{"SMILES": "NS(=O)(=O)c1ccc(-n2nc(C(=O)NN=Cc3cccnc3)cc2-c2ccccc2)cc1", "cell line": "PaCa-2", "technique": "fluorescence", "time": "48 h", "IC50 [µM]": 27.8}
{"SMILES": "O=c1cc(OCc2cc(-c3ccc(C(F)(F)F)cc3)no2)c2ccccc2o1", "cell line": "LN-229", "technique": "MTS", "time": "72 h", "IC50 [µM]": "> 100"}
{"SMILES": "Cc1c(-c2ccc(N3CCc4cccc(C(=O)Nc5nc6ccccc6s5)c4C3)nc2C(=O)O)cnn1CC12CC3CC(C1)CC(C(=O)NCCCCCCCCCCNc1cccc4c1C(=O)N(C1CCC(=O)NC1=O)C4=O)(C3)C2 (centres unmarked)", "cell line": "MOLT-4", "technique": "MTS", "time": "48 h", "IC50 [µM]": 0.021}
{"SMILES": "CCc1oc2cc(S(=O)(=O)Nc3ccc(S(=O)(=O)Nc4nccs4)cc3)ccc2c1C(=O)c1cc(Br)c(O)c(Br)c1", "cell line": "T47D", "technique": "MTT", "time": "96 h", "IC50 [µM]": 62.2}
{"SMILES": "CCCOc1ccc2[nH]cc(C(=O)C(C#N)=Cc3cn(C)c4ccccc34)c2c1", "cell line": "MIA PaCa-2", "technique": "MTT", "time": "48 h", "IC50 [µM]": 28.9}
{"SMILES": "CN1CCC(NC2CCc3[nH]c4c(C(N)=O)ccc(-c5ccccc5Cl)c4c3C2)CC1 (centres unmarked)", "cell line": "Jurkat", "time": "96 h", "IC50 [µM]": 0.0193}
{"SMILES": "Nc1ccccc1NC(=O)c1ccc(Cn2cnc3c(Nc4ccc(Br)cc4F)ncnc32)cc1", "cell line": "Jurkat", "technique": "MTT", "time": "72 h", "IC50 [µM]": 4.73}
